In test [1] the target is T1, Neuropeptide Y receptor type 4 (Homo sapiens, UniProt P50391). The test is described as follows: Agonist potency for the inhibition of Forskolin stimulated cAMP synthesis in cells expressing cloned Y4 receptors(no effect at <20000 nM). It counts as functional. In outline: (§1)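 Inhibition of forskolin-driven cAMP synthesis in cells expressing the Y4 receptor, with PP run as the reference control.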

The target of test [2] is T2, Neuropeptide Y receptor type 5 (Homo sapiens, UniProt Q15761).
T2 sequence (Q15761 whole entry): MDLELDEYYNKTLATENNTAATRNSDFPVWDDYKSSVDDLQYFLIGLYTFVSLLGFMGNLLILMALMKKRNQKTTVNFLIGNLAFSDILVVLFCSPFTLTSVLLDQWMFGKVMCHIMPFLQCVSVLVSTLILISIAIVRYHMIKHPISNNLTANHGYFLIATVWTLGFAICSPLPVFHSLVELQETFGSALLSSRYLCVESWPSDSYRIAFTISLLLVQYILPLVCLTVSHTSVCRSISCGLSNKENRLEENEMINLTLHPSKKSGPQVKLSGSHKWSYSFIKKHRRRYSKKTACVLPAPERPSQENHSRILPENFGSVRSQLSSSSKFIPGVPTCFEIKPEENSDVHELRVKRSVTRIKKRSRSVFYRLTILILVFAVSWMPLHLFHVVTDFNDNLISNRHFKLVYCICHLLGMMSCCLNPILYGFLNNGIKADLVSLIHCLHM
Briefly: Agonist potency for the inhibition of Forskolin stimulated cAMP synthesis in cells expressing cloned Y5 receptors(no effect at <20000 nM). The test is classed as functional.

For test [3], the target named is Neuropeptide Y receptor type 2 (Homo sapiens) (UniProt P49146). Briefly: Agonist potency for the inhibition of Forskolin stimulated cAMP synthesis in cells expressing cloned Y2 receptors; no effect means no agonist activity at <20 000 nM.
Test [4] addresses T3, Neuropeptide Y receptor type 1 (Homo sapiens) (UniProt P25929).
T3 sequence (whole entry): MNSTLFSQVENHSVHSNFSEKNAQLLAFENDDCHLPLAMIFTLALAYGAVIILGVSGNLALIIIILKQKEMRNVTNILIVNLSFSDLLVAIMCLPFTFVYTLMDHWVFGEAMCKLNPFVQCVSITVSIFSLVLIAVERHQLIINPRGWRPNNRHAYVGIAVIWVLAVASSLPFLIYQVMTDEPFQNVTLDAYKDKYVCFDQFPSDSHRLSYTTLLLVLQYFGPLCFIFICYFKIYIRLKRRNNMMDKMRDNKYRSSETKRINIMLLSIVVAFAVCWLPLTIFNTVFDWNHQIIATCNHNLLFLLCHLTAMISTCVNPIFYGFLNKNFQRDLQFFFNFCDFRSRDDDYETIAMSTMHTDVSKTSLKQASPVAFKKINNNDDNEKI
The test is described as follows: Antagonist potency for the inhibition of Forskolin stimulated cAMP synthesis in cells expressing cloned Y1 receptors. The test is classed as functional.

The nature of test [5]: Selectivity ratio of Y1/Y2/Y4/Y5; 1/3840/120/2450.
Test [6] has as its target T2, Neuropeptide Y receptor type 5. The test is described as follows: Affinity for cloned Y5 receptor using [125I]PYY as radioligand.
Test [7] addresses T4, Neuropeptide Y receptor type 2 (Homo sapiens, UniProt P49146).
T4 sequence (P49146 whole entry): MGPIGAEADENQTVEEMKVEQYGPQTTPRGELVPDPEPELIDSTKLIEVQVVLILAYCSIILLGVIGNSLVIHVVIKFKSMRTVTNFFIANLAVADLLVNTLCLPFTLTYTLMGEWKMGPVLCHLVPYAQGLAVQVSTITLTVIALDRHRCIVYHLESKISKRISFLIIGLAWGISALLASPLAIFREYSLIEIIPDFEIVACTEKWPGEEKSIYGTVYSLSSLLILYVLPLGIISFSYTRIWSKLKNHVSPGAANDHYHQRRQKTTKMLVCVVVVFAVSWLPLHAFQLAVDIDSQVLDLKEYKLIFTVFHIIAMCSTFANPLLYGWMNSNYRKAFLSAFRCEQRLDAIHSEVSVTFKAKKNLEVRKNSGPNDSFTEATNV
Briefly: Agonist potency for the inhibition of Forskolin stimulated cAMP synthesis in cells expressing cloned Y2 receptors. The test is classed as functional.

Test [8] concerns the target T2, Neuropeptide Y receptor type 5. Briefly: Agonist potency for the inhibition of Forskolin stimulated cAMP synthesis in cells expressing cloned Y5 receptors. The test is classed as functional.
Test [9] addresses T3, Neuropeptide Y receptor type 1 (Homo sapiens). Briefly: Selectivity ratio of Y1/Y2/Y4/Y5; 1/790/3/1640.
Test [10] deals with T1, Neuropeptide Y receptor type 4. Briefly: Affinity for cloned Y4 receptor using [125I]PP as radioligand.
Test [11] concerns the target T5, Neuropeptide Y receptor type 1 (Homo sapiens, UniProt P25929).
T5 sequence (P25929 whole entry): T3 sequence (whole entry)
Briefly: Affinity for cloned Y1 receptor using [125I]PYY as radioligand.

Test [12] deals with T4, Neuropeptide Y receptor type 2. The test is described as follows: Affinity for cloned Y2 receptor using [125I]PYY as radioligand.
Test [13] has as its target T1, Neuropeptide Y receptor type 4. The test is described as follows: Agonist potency for the inhibition of Forskolin stimulated cAMP synthesis in cells expressing cloned Y4 receptors. It counts as functional. In outline:
as §1

What is called EC50 is the concentration at which the effect is half-maximal. Read a high EC50 as a less potent agent. A word on the Kb: it is the equilibrium dissociation constant of an antagonist, usually derived from a functional assay. A lower Kb goes with higher antagonist affinity. In general, Ki refers to the dissociation constant of the complex between target and ligand, obtained from inhibition or displacement. High values mean a looser hold on the target, low ones a stronger hold on the target.

Where a SMILES comes first, the peptide text is derived from it. Bridges are numbered along the chain shown (N, C = ends). Roman numbers before positions name the chains, in order. [ ]: non-standard residue; d: D form. Dap = NC[C@H](N)C(=O)O

T1 sequence (P50391 whole entry): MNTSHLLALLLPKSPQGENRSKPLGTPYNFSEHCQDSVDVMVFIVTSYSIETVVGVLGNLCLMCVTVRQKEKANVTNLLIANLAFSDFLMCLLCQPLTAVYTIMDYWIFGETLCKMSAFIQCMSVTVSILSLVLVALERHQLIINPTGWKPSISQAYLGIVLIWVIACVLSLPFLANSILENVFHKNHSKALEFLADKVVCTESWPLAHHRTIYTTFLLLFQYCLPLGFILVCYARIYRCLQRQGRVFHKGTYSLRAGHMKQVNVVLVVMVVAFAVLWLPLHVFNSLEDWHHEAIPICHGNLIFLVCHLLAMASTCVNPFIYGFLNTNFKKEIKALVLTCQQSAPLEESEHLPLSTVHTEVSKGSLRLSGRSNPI

For `CC[C@H](C)[C@H](N)C(=O)N[C@H]1CCC(=O)NC[C@@H](C(=O)N[C@@H](Cc2ccc(O)cc2)C(=O)N[C@@H](CCCN=C(N)N)C(=O)N[C@@H](CC(C)C)C(=O)N[C@@H](CCCN=C(N)N)CN[C@@H](Cc2ccc(O)cc2)C(N)=O)NC(=O)[C@@H]2CCCN2C(=O)[C@@H](NC(=O)[C@@H](N)[C@@H](C)CC)CCC(=O)NC[C@@H](C(=O)N[C@@H](Cc2ccc(O)cc2)C(=O)N[C@@H](CCCN=C(N)N)C(=O)N[C@@H](CC(C)C)C(=O)N[C@@H](CCCN=C(N)N)CN[C@@H](Cc2ccc(O)cc2)C(N)=O)NC(=O)[C@@H]2CCCN2C1=O`, the concentration giving a half-maximal response (EC50) entry in test [1], in test [2] and in test [3] was “Not Active” in each case.
In test [4], `CC[C@H](C)[C@H](N)C(=O)N[C@H]1CCC(=O)NC[C@@H](C(=O)N[C@@H](Cc2ccc(O)cc2)C(=O)N[C@@H](CCCN=C(N)N)C(=O)N[C@@H](CC(C)C)C(=O)N[C@@H](CCCN=C(N)N)C(=O)N[C@@H](Cc2ccc(O)cc2)C(=O)OC)NC(=O)[C@@H]2CCCN2C(=O)[C@H](NC(=O)[C@@H](N)[C@@H](C)CC)CCC(=O)NC[C@H](C(=O)N[C@@H](Cc2ccc(O)cc2)C(=O)N[C@@H](CCCN=C(N)N)C(=O)N[C@@H](CC(C)C)C(=O)N[C@@H](CCCN=C(N)N)C(=O)N[C@@H](Cc2ccc(O)cc2)C(=O)OC)NC(=O)[C@@H]2CCCN2C1=O` returned an antagonist dissociation constant (Kb) of 0.19 nM. Also, in test [5], the Selectivity result is on record as “Y1/Y4/Y5/Y2”.
In the case of `CC[C@H](C)[C@H](N)C(=O)N[C@H]1CCC(=O)NC[C@@H](C(=O)N[C@@H](Cc2ccc(O)cc2)C(=O)N[C@@H](CCCN=C(N)N)C(=O)N[C@@H](CC(C)C)C(=O)N[C@@H](CCCN=C(N)N)C(=O)N[C@@H](Cc2ccc(O)cc2)C(N)=O)NC(=O)[C@@H]2CCCN2C(=O)[C@@H](NC(=O)[C@@H](N)[C@@H](C)CC)CCC(=O)NC[C@@H](C(=O)N[C@@H](Cc2ccc(O)cc2)C(=O)N[C@@H](CCCN=C(N)N)C(=O)N[C@@H](CC(C)C)C(=O)N[C@@H](CCCN=C(N)N)C(=O)N[C@@H](Cc2ccc(O)cc2)C(N)=O)NC(=O)[C@@H]2CCCN2C1=O` (I: H-IEP[Dap]YRLRY-NH2 / II: H-IEP[Dap]YRLRY-NH2; amide I:2-II:4, I:4-II:2), the Ki in [6] stood at 115 nM; in [10], 0.26 nM; in test [11] it was 0.07 nM; in test [12], 55 nM. The results for the EC50 in test [7], in [8] and in test [13] were 983 nM, 2050 nM and 2.5 nM, respectively. For the same compound, in test [9], the Selectivity result is “Y1/Y4/Y2/Y5”.

The values are drawn from ChEMBL document CHEMBL1134468 (J Med Chem, 2001).
